The values that follow come from ChEMBL document CHEMBL4350960, “Structural Basis for E. coli Penicillin Binding Protein (PBP) 2 Inhibition, a Platform for Drug Design” (J Med Chem, 2019).

≈ marks a conversion by molar mass, not a printed value. Calls of active or inactive are those of the source.

For orientation: MIC means the smallest concentration in the dilution series that meets the test's criterion for growth inhibition. Read a low MIC as a more susceptible organism. The term IC50 denotes the midpoint of a concentration-inhibition curve. A lower IC50 goes with higher potency. Broadly, the MIC50 is the lowest concentration that inhibits either 50% of growth or 50% of the strains tested, depending on the study. In general, MIC90 refers to an inhibitory concentration at the 90% level, which refers to growth in some studies and to a panel of isolates in others. Low readings indicate higher susceptibility, high ones lower susceptibility.

Test [1] addresses T1, Peptidoglycan D,D-transpeptidase MrdA (Escherichia coli K-12) (UniProt P0AD65).
T1 sequence (whole entry): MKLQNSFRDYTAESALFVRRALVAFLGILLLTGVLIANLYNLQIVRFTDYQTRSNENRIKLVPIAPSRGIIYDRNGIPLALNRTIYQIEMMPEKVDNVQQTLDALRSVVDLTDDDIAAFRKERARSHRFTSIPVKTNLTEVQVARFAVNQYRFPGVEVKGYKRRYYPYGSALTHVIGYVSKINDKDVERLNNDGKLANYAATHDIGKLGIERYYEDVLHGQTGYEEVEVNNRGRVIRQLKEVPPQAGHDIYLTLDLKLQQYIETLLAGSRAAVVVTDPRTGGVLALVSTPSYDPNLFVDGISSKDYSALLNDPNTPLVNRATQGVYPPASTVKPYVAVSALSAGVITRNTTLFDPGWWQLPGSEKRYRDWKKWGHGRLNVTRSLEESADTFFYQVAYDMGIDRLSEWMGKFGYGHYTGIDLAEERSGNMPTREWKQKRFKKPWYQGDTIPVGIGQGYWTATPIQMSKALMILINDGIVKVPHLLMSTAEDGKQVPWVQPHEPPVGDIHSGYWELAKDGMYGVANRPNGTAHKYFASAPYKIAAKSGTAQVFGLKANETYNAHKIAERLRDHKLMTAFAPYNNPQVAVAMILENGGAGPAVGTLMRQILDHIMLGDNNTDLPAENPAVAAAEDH
Briefly: (§1) Inhibition of bocillin-FL binding to Escherichia coli K12 NusA-fused/His6-tagged PBP2 (57 to 615 residues) expressed in Escherichia coli BL21(DE3) preincubated for 30 mins followed by bocillin-FL addition by RT-fluorescence anisotropy method. In general terms: In fluorescence polarisation assays a small probe gives low polarisation when free and higher when bound to something large.

Test [2] has as its target T2, Penicillin-binding protein 1A (Escherichia coli K-12) (UniProt P02918).
T2 sequence (whole entry): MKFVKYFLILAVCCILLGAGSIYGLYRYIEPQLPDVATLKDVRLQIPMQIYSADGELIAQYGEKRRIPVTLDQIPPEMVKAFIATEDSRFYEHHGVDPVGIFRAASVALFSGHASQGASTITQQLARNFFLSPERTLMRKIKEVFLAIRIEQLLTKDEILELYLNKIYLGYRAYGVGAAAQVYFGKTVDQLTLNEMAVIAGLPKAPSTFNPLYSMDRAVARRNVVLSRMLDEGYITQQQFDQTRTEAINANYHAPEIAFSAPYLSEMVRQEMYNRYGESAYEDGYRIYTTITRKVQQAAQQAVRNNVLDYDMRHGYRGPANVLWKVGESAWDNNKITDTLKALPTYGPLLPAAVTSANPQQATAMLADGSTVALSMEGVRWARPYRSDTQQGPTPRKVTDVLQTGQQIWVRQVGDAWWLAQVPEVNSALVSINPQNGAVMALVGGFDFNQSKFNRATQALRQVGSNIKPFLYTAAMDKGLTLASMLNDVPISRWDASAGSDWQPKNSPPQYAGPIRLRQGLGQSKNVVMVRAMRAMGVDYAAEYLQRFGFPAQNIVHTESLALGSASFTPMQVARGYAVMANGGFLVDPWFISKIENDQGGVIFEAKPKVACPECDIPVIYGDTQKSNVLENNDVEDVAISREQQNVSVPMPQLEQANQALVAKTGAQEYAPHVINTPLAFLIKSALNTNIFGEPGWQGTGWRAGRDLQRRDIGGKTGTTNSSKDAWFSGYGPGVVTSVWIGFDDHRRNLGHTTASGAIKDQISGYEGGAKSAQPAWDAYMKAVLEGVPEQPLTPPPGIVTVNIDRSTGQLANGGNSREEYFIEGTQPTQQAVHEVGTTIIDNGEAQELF
Kind of test: Inhibition of Escherichia coli PBP1a.

Test [3] concerns the target T3, Penicillin-binding protein 1B (Escherichia coli K-12) (UniProt P02919).
T3 sequence (whole entry): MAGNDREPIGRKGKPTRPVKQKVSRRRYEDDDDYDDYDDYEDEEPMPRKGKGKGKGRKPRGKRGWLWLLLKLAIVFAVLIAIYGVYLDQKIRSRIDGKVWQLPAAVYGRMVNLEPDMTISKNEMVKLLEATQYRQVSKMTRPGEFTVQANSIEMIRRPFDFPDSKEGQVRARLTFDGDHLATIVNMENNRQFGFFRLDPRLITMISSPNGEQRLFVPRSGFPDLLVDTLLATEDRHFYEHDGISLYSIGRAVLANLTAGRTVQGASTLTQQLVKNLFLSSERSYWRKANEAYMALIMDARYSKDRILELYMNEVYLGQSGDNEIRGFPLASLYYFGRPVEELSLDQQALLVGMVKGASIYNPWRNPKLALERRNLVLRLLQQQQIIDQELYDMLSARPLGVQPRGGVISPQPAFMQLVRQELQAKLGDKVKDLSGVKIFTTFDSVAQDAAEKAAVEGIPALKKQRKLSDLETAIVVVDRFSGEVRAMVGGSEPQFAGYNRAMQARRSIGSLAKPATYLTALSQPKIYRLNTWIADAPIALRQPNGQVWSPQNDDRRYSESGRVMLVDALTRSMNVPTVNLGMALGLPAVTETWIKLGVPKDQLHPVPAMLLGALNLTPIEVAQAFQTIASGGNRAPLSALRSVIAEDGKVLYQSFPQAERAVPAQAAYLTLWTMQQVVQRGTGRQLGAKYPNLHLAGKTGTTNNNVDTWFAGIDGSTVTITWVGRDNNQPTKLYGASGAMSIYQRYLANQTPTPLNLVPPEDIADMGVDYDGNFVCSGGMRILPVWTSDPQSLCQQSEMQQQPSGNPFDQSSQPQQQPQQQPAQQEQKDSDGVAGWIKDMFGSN
Kind of test: Inhibition of Escherichia coli PBP1b.

Test [4] relates to Escherichia coli. Briefly: Inhibition of Escherichia coli PBP3.
The subject of test [5] is Pseudomonas aeruginosa. Briefly: Antibacterial activity against Pseudomonas aeruginosa UFR49 measured after 16 to 20 hrs by broth microdilution method. The test is classed as functional. On the technique in general: In broth dilution the organism is exposed to a series of concentrations in liquid medium.
The target of test [6] is T4, Peptidoglycan D,D-transpeptidase MrdA (Escherichia coli K-12, UniProt P0AD65).
T4 sequence (P0AD65 whole entry): T1 sequence (whole entry)
The test is described as §1.

Test [7] relates to Escherichia coli. Briefly: Antibacterial activity against Escherichia coli UFR39 measured after 16 to 20 hrs by broth microdilution method. The test is classed as functional. The procedure, abridged:
(§2)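 Broth microdilution MICs following CLSI M7-A7, run against genotyped carbapenem-resistant E. coli and P. aeruginosa strains.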

The test system of test [8] is Escherichia coli. Briefly: Antibacterial activity against Escherichia coli clinical isolates measured after 16 to 20 hrs by broth microdilution method. The test is classed as functional. The procedure, abridged: as §2
In test [9] the test system is Pseudomonas aeruginosa. Briefly: Antibacterial activity against Pseudomonas aeruginosa clinical isolates measured after 16 to 20 hrs by broth microdilution method. The format is functional. The gist of the method:
as §2

In the case of `O=C1N2CC=C(c3cccnc3)C(C2)N1OS(=O)(=O)[O-].[Na+]` (stereo not drawn), in test [1], the inhibition result was “Active”. Besides, the inhibition result (in test [2]; in test [3]; in the test with Escherichia coli [4]) was “inactive” in each case. In addition, the MIC in the test on Pseudomonas aeruginosa [5] is more than 32 µg/mL.
For the molecule `O=C1N2CC=C(c3ccccn3)C(C2)N1OS(=O)(=O)[O-].[Na+]` (stereo not drawn), in test [1], the inhibition entry was “Active”. In addition, the inhibition entry (in test [2]; in test [3]; with Escherichia coli [4]) was “inactive” throughout. In addition, the MIC in the test with Pseudomonas aeruginosa [5] was more than 32 µg/mL.
Consider `O=C1N2CC=C(c3cnoc3)C(C2)N1OS(=O)(=O)[O-].[Na+]` (stereo not drawn), for which, in test [6], the IC50 was determined as 17 nM. In addition, the MIC against Pseudomonas aeruginosa [5] is more than 32 µg/mL.
On to `NC(=O)[C@@H]1CC[C@@H]2CN1C(=O)N2OS(=O)(=O)[O-].[Na+]` [AVIBACTAM SODIUM], for which the IC50 in [6] is 590 nM. Besides, the values for the MIC in the test with Escherichia coli [7] and with Pseudomonas aeruginosa [5] were 16 to 32 µg/mL and more than 32 µg/mL, respectively. For the same molecule, the MIC50 with Escherichia coli [8] is 32 µg/mL; with Pseudomonas aeruginosa [9], more than 32 µg/mL. The MIC90 with Escherichia coli [8] and in the test with Pseudomonas aeruginosa [9] was more than 32 µg/mL each time.
Consider `O=C1N2CCCC(C2)N1OS(=O)(=O)[O-].[Na+]` (stereo not drawn), for which the IC50 in [6] is more than 200000 nM. Besides, the inhibition entry (in test [2]; in test [3]; with Escherichia coli [4]) was “inactive” throughout. For the same molecule, the MIC with Escherichia coli [7] and in the test with Pseudomonas aeruginosa [5] was more than 32 µg/mL throughout.
For the molecule `CC(C)(O/N=C(\C(=O)N[C@@H]1C(=O)N2C(C(=O)[O-])=C(C[n+]3ccccc3)CS[C@H]12)c1csc(N)n1)C(=O)O` [CEFTAZIDIME], the MIC is more than 256 µg/mL against Escherichia coli [7] and 64 µg/mL (≈ 117 µM) against Pseudomonas aeruginosa [5]. Moreover, the MIC50 against Escherichia coli [8] and with Pseudomonas aeruginosa [9] was more than 32 µg/mL each time. In addition, the MIC90 in the test on Escherichia coli [8] and with Pseudomonas aeruginosa [9] was more than 32 µg/mL in each case.
In the test on Escherichia coli [8], `O=C(NNC(=O)[C@@H]1CC[C@@H]2CN1C(=O)N2OS(=O)(=O)O)[C@@H]1CCCNC1` [ZIDEBACTAM] displayed an MIC50 of 32 µg/mL (≈ 81.8 µM) and an MIC90 of more than 32 µg/mL. Moreover, in the test on Pseudomonas aeruginosa [9], the MIC50 was found to be 8 µg/mL (≈ 20.4 µM) and the MIC90 turned out to be 16 µg/mL (≈ 40.9 µM).
With `O=C1N2CC=C(c3ccncc3)C(C2)N1OS(=O)(=O)[O-].[Na+]` (stereo not drawn), in test [1], the inhibition result was “Active”. Also, the inhibition entry (in test [2]; in test [3]; with Escherichia coli [4]) was “inactive” throughout. The MIC against Pseudomonas aeruginosa [5] is more than 32 µg/mL.
Consider `O=C1N2CC=C(c3ncco3)C(C2)N1OS(=O)(=O)[O-].[Na+]` (stereo not drawn), for which the MIC in the test on Pseudomonas aeruginosa [5] was more than 32 µg/mL.
In turn, `C[C@@H](O)[C@H]1C(=O)N2C(C(=O)O)=C(S[C@@H]3CN[C@H](C(=O)N(C)C)C3)[C@H](C)[C@H]12` [MEROPENEM] gave an MIC in the test with Escherichia coli [7] of 128 µg/mL (≈ 334 µM). In the test on Escherichia coli [8], the MIC50 turned out to be 0.5 µg/mL (≈ 1.3 µM) and the MIC90 is more than 32 µg/mL. Further, in the test on Pseudomonas aeruginosa [9], the MIC50 came to 8 µg/mL (≈ 20.9 µM) and the MIC90 is more than 32 µg/mL.
Consider `O=C1N2CC=CC(C2)N1OS(=O)(=O)[O-].[Na+]` (stereo not drawn), for which the IC50 in [6] turned out to be 570 nM. For the same molecule, the inhibition entry (in test [2]; in test [3]; in the test with Escherichia coli [4]) was “inactive” each time. Besides, the MIC in the test with Escherichia coli [7] was 16 µg/mL; in the test on Pseudomonas aeruginosa [5], more than 32 µg/mL.
`O=C1N2CC=C(c3cnco3)C(C2)N1OS(=O)(=O)[O-].[Na+]` (stereo not drawn) came in with an IC50 in test [6] of 25 nM. In addition, the inhibition result (in test [2]; in [3]; in the test on Escherichia coli [4]) was “inactive” each time. The MIC with Escherichia coli [7] was 4 µg/mL; against Pseudomonas aeruginosa [5], more than 32 µg/mL.
